PMC6911349 (Drug Design, Development and Therapy, 2019)
Values after ≈ are worked out from the molar mass of the structure shown. Counter-ions that a name gives are not always drawn. Like-named read-outs stand apart in the source and are kept apart here.

Columns and labels:
α-glucosidase = α-glucosidase (Saccharomyces cerevisiae, UniProt P53341); assay: α-Glucosidase inhibition chromogenic assay; type: biochemical
H2O2 anti-radicals study = assay: H2O2 anti-radicals study
Procedure, shortened: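 2 mM H2O2 in 50 mM phosphate buffer, pH 7.4, mixed with 0.1 mL test compound at various concentrations. Absorbance at 230 nm read against blank after 10 min; H2O2 scavenging calculated from absorbance.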

[1] = DPPH radical scavenging assay
Procedure, shortened: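 Test compound dilutions of 62.50–1000 µg/mL; 0.1 mL of each added to 3.0 mL DPPH in methanol. Incubated 30 min, then absorbance read at 517 nm. % scavenging = [(A0–A1)/A0]×100, where A0 is control and A1 is test absorbance. Ascorbic acid as reference.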

ABTS anti-radicals study = assay: ABTS anti-radicals study
Procedure, shortened: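 ABTS (7 mM) combined with […] and held in the dark at 25 °C for 12–16 h to form radicals. Diluted in 0.01 M phosphate buffer, pH 7.4, to A734 of 0.70. 300 µL test compound solution added to 3.0 mL radical solution; decrease in absorbance recorded. Ascorbic acid as reference.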

Ascaridia galli = assay: Anthelmintic study
Procedure, shortened: (§1)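 P. posthuma (7–9 cm) collected from muddy soil; A. galli taken from domestic chicken intestine. Test compound suspended in distilled water with Tween 80 at 10, 20 and 40 mg. 25 mL per Petri dish, six worms per dish. […] Paralysis and death times recorded.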

Pheretima posthuma = assay: Anthelmintic study
Procedure, shortened: as §1

MDA-MB-231 = assay: MTT assay; type: cell-based; details: Homo sapiens, MDA-MB-231, 48 h
Procedure, shortened: (§2)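 Cells grown in DMEM with 10% FBS, streptomycin 100 µg/mL and penicillin 100 IU/mL, at 37 °C, 5% CO2. Seeded at 6×10^4 cells/mL (80% confluence) and incubated overnight. Medium replaced with fresh medium holding test compound at 31.25–1000 ppm for 48 h.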

NIH/3T3 = assay: MTT assay; type: cell-based; details: Mus musculus, NIH3T3, 48 h
Procedure, shortened: as §2

[2] = target: acetylcholinesterase (AChE) (Electrophorus electricus, UniProt O42275); assay: biochemical; set-up: species or system electric eel
Chain of acetylcholinesterase (AChE) (O42275 24-633): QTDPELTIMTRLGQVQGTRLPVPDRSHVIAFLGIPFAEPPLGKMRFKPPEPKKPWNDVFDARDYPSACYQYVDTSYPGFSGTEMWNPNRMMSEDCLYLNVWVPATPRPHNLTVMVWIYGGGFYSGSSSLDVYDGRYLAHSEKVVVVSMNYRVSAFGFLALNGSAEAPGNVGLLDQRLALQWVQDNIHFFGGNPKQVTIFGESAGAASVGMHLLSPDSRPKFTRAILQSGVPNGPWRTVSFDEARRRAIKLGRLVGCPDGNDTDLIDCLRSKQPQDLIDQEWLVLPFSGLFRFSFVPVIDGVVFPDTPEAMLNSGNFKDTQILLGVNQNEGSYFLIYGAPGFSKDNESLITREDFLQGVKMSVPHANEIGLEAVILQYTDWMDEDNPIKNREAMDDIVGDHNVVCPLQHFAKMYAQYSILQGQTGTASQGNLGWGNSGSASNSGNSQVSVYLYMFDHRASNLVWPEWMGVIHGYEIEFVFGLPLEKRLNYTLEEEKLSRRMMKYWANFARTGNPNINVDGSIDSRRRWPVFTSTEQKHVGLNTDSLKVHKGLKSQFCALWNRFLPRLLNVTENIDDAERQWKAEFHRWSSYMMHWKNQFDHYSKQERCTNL

MCF-7 = assay: MTT assay; type: cell-based; details: Homo sapiens, MCF7, 48 h
Procedure, shortened: as §2

HCT-116 = assay: MTT assay; type: cell-based; details: Homo sapiens, HCT-116, 48 h
Procedure, shortened: as §2

[3] = MTT assay, normal cell line; type: cell-based; details: human, WI-38 normal cell line
Procedure, shortened: as §2

WI-38 = assay: MTT assay, normal cell line; type: cell-based; details: Homo sapiens, WI-38, WI-38 normal cell line
Procedure, shortened: as §2

[4] = target: butyrylcholinesterase (BChE) (Equus caballus, UniProt P81908); assay: Butyrylcholinesterase inhibitory assay; type: biochemical, equine; details: for inhibition at 62.5 µg/mL: read-out: Butyrylcholinesterase (BChE) Percent Inhibition (Mean±SEM), 62.5 μg/mL; for inhibition at 125 µg/mL: read-out: Butyrylcholinesterase (BChE) Percent Inhibition (Mean±SEM), 125 μg/mL; for inhibition at 250 µg/mL: read-out: Butyrylcholinesterase (BChE) Percent Inhibition (Mean±SEM), 250 μg/mL; for inhibition at 1000 µg/mL: read-out: Butyrylcholinesterase (BChE) Percent Inhibition (Mean±SEM), 1000 μg/mL
Chain of butyrylcholinesterase (BChE) (P81908 whole entry): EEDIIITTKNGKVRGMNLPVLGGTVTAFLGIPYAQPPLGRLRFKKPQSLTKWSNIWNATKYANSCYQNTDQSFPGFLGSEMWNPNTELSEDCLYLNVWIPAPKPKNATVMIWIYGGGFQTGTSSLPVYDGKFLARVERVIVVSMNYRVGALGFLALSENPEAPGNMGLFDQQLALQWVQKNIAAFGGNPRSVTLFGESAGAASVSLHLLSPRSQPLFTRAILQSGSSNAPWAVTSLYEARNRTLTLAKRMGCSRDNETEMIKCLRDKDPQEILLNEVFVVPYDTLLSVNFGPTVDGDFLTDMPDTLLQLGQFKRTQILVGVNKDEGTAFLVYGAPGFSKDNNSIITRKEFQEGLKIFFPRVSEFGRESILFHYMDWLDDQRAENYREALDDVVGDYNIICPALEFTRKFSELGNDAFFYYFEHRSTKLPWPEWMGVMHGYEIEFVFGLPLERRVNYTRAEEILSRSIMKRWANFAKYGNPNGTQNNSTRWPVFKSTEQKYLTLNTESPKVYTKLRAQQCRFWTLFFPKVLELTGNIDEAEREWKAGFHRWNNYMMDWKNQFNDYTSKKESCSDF

[5] = 40 mg/mL, listed as albendazole
[6] = 40 mg/mL, listed as test compound
[7] = 1000 µg/mL, listed as test compound

Chain of α-glucosidase (P53341 whole entry): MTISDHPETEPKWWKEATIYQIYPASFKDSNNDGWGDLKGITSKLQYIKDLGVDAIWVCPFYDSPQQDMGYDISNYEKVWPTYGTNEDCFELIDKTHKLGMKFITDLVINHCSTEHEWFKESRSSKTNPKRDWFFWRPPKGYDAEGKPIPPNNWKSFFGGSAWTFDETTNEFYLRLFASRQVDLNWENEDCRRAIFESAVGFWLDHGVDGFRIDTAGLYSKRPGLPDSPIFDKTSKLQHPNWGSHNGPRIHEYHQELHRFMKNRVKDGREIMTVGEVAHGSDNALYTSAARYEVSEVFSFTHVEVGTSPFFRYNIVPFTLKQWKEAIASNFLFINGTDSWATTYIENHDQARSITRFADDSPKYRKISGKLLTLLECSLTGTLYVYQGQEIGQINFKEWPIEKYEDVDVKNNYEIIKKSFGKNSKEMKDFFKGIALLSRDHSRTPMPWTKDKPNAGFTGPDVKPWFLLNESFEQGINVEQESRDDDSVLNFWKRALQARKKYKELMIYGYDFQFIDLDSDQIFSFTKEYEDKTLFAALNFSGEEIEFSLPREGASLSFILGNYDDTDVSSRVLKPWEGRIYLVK

## C[C@H]1O[C@H](O[C@H]2[C@H](O)[C@@H](O)[C@@H](O[C@H]3[C@H](O)[C@@H](O)C(O)O[C@@H]3CO)O[C@@H]2CO)[C@H](O)[C@@H](O)[C@@H]1N[C@H]1C=C(CO)[C@@H](O)[C@H](O)[C@H]1O (some centres unmarked) [Acarbose, acarbose]
α-glucosidase; 31.25 µg/mL
  Percent α-glucosidase inhibition: 59.7±1.7%
α-glucosidase; 62.5 µg/mL
  Percent α-glucosidase inhibition: 67.3±2.8%
α-glucosidase; 125 µg/mL
  Percent α-glucosidase inhibition: 71.7±1.7%
α-glucosidase; 250 µg/mL
  Percent α-glucosidase inhibition: 74.4± 2.3%
α-glucosidase; 500 µg/mL
  Percent α-glucosidase inhibition: 81.7±2.6%
α-glucosidase; 1000 µg/mL
  Percent α-glucosidase inhibition: 86.7±2.6%

## O=C1O[C@H]([C@@H](O)CO)C(O)=C1O [Ascorbic acid, ascorbic acid, reference compound]
H2O2 anti-radicals study
  H2O2 IC50 value: 29.73 µg/mL
H2O2 anti-radicals study; 62.5 µg/mL
  H2O2 % Inhibition (Mean±SEM): 56.67±1.67%
H2O2 anti-radicals study; 125 µg/mL
  H2O2 % Inhibition (Mean±SEM): 61.33±1.33%
H2O2 anti-radicals study; 250 µg/mL
  H2O2 % Inhibition (Mean±SEM): 68.85±1.85%
H2O2 anti-radicals study; 500 µg/mL
  H2O2 % Inhibition (Mean±SEM): 74.67±0.67%
H2O2 anti-radicals study; 1000 µg/mL
  H2O2 % Inhibition (Mean±SEM): 78.00±1.15%
[1]
  DPPH IC50 value: 11.39 µg/mL
[1]; 62.5 µg/mL
  DPPH % Inhibition (Mean±SEM): 61.35±0.18%
[1]; 125 µg/mL
  DPPH % Inhibition (Mean±SEM): 66.20±0.15%
[1]; 250 µg/mL
  DPPH % Inhibition (Mean±SEM): 73.42±0.11%
[1]; 500 µg/mL
  DPPH % Inhibition (Mean±SEM): 78.62±0.17%
[1]; 1000 µg/mL
  DPPH % Inhibition (Mean±SEM): 83.53±0.20%
ABTS anti-radicals study
  ABTS IC50 value: 18.04 µg/mL
ABTS anti-radicals study; 62.5 µg/mL
  ABTS % Inhibition (Mean±SEM): 59.12±0.34%
ABTS anti-radicals study; 125 µg/mL
  ABTS % Inhibition (Mean±SEM): 64.47±0.49%
ABTS anti-radicals study; 250 µg/mL
  ABTS % Inhibition (Mean±SEM): 69.75±0.14%
ABTS anti-radicals study; 500 µg/mL
  ABTS % Inhibition (Mean±SEM): 76.59±0.30%
ABTS anti-radicals study; 1000 µg/mL
  ABTS % Inhibition (Mean±SEM): 81.85±0.18%

## CCCSc1ccc2nc(NC(=O)OC)[nH]c2c1 [Alb, Albendazole, reference compound]
Ascaridia galli; 10 mg/mL
  Ascaridia galli Death Time: 36.32 ± 1.36 min
  Ascaridia galli Paralysis Time: 11.26 ± 2.81 min
Ascaridia galli; 20 mg/mL
  Ascaridia galli Death Time: 32.56 ± 1.93 min
  Ascaridia galli Paralysis Time: 09.45 ± 1.63 min
Ascaridia galli; 40 mg/mL
  Ascaridia galli Death Time: 25.68 ± 3.62 min
  Ascaridia galli Paralysis Time: 07.18 ± 1.74 min
Pheretima posthuma; 10 mg/mL
  Pheretima posthuma Death Time: 48.70 ± 2.06 min
  Pheretima posthuma Paralysis Time: 09.08 ± 1.56 min
Pheretima posthuma; 20 mg/mL
  Pheretima posthuma Death Time: 39.33 ± 1.54 min
  Pheretima posthuma Paralysis Time: 07.24 ± 1.38 min
Pheretima posthuma; 40 mg/mL
  Pheretima posthuma Death Time: 28.92 ± 2.68 min
  Pheretima posthuma Paralysis Time: 04.67 ± 0.57 min
Pheretima posthuma; [5]
  Pheretima posthuma Death Time: 28.92 min
  Pheretima posthuma Paralysis Time: 4.67 min

## CCC(C=O)C1CC(=O)N(c2ccccc2)C1=O (centres unmarked) [2-(2,5-dioxo-1-phenylpyrrolidin-3-yl)butanal]
MDA-MB-231
  IC50: 231 µg/mL (≈ 942 µM)
NIH/3T3
  IC50: 181 µg/mL (≈ 738 µM)
[2]
  IC50: 422 µM
[2]; 1000 µg/mL
  Acetylcholinesterase (AChE) Percent Inhibition (Mean±SEM): 71.3±1.9%
[2]; read-out: Acetylcholinesterase (AChE) Percent Inhibition (Mean±SEM), 62.5 μg/mL
  inhibition at 62.5 µg/mL: 39.6%
[2]; read-out: Acetylcholinesterase (AChE) Percent Inhibition (Mean±SEM), 125 μg/mL
  inhibition at 125 µg/mL: 55.9%
[2]; read-out: Acetylcholinesterase (AChE) Percent Inhibition (Mean±SEM), 250 μg/mL
  inhibition at 250 µg/mL: 61.2%
[2]; read-out: Acetylcholinesterase (AChE) Percent Inhibition (Mean±SEM), 500 μg/mL
  inhibition at 500 µg/mL: 65.4%
[2]; read-out: Acetylcholinesterase (AChE) Percent Inhibition (Mean±SEM), 1000 μg/mL
  inhibition at 1000 µg/mL: 71.3 ± 1.92%
H2O2 anti-radicals study
  H2O2 IC50 value: 752.21 µg/mL
H2O2 anti-radicals study; 62.5 µg/mL
  H2O2 % Inhibition (Mean±SEM): 26.08±2.66%
H2O2 anti-radicals study; 125 µg/mL
  H2O2 % Inhibition (Mean±SEM): 31.58±1.40%
H2O2 anti-radicals study; 250 µg/mL
  H2O2 % Inhibition (Mean±SEM): 39.92±2.08%
H2O2 anti-radicals study; 500 µg/mL
  H2O2 % Inhibition (Mean±SEM): 46.08±1.36%
H2O2 anti-radicals study; 1000 µg/mL
  H2O2 % Inhibition (Mean±SEM): 54.82±1.82%
Ascaridia galli; 10 mg/mL
  Ascaridia galli Death Time: 18.42 ± 1.70 min
  Ascaridia galli Paralysis Time: 06.54 ± 1.67 min
Ascaridia galli; 20 mg/mL
  Ascaridia galli Death Time: 11.36 ± 1.94 min
  Ascaridia galli Paralysis Time: 04.82 ± 1.38 min
Ascaridia galli; 40 mg/mL
  Ascaridia galli Death Time: 09.39 ± 1.48 min
  Ascaridia galli Paralysis Time: 02.19 ± 0.96 min
MCF-7
  IC50: 277 µg/mL (≈ 1130 µM)
HCT-116
  IC50: 78 µg/mL (≈ 318 µM)
[3]
  cytotoxicity at 48 h, 1000 ppm: 16%
WI-38
  IC50: > 3000 µg/mL
[4]
  IC50: 539 µM
  inhibition at 62.5 µg/mL: 36.9%
  inhibition at 125 µg/mL: 49.3%
  inhibition at 250 µg/mL: 52.7%
  inhibition at 1000 µg/mL: 73.4 ± 1.92%
[4]; 1000 µg/mL
  Butyrylcholinesterase (BChE) Percent Inhibition (Mean±SEM): 73.4±1.9%
[4]; read-out: Butyrylcholinesterase (BChE) Percent Inhibition (Mean±SEM), 500 μg/mL
  inhibition at 500 µg/mL: 64.3%
Pheretima posthuma; 10 mg/mL
  Pheretima posthuma Death Time: 23.67 ± 1.52 min
  Pheretima posthuma Paralysis Time: 06.67 ± 1.08 min
Pheretima posthuma; 20 mg/mL
  Pheretima posthuma Death Time: 19.23 ± 2.56 min
  Pheretima posthuma Paralysis Time: 05.68 ± 0.34 min
Pheretima posthuma; 40 mg/mL
  Pheretima posthuma Death Time: 14.71 ± 1.73 min
  Pheretima posthuma Paralysis Time: 02.48 ± 1.62 min
Pheretima posthuma; [6]
  Pheretima posthuma Death Time: 14.71 min
  Pheretima posthuma Paralysis Time: 2.48 min
[1]
  DPPH IC50 value: 139.74 µg/mL
[1]; 62.5 µg/mL
  DPPH % Inhibition (Mean±SEM): 33.32±2.04%
[1]; 125 µg/mL
  DPPH % Inhibition (Mean±SEM): 49.01±1.28%
[1]; 250 µg/mL
  DPPH % Inhibition (Mean±SEM): 61.41±2.36%
[1]; 500 µg/mL
  DPPH % Inhibition (Mean±SEM): 71.36±1.92%
[1]; 1000 µg/mL
  DPPH % Inhibition (Mean±SEM): 72.85±1.17%
[1]; [7]
  DPPH % Inhibition (Mean±SEM): 75.84±1.58%
[1]; listed as test compound
  DPPH IC50 value: 84.36 µg/mL
ABTS anti-radicals study
  ABTS IC50 value: 84.36 µg/mL
ABTS anti-radicals study; 62.5 µg/mL
  ABTS % Inhibition (Mean±SEM): 48.08±2.19%
ABTS anti-radicals study; 125 µg/mL
  ABTS % Inhibition (Mean±SEM): 57.22±1.63%
ABTS anti-radicals study; 250 µg/mL
  ABTS % Inhibition (Mean±SEM): 61.28±0.84%
ABTS anti-radicals study; 500 µg/mL
  ABTS % Inhibition (Mean±SEM): 68.35±1.96%
ABTS anti-radicals study; 1000 µg/mL
  ABTS % Inhibition (Mean±SEM): 75.84±1.58%
ABTS anti-radicals study; [7]
  ABTS % Inhibition (Mean±SEM): 72.85±1.17%
ABTS anti-radicals study; listed as test compound
  ABTS IC50 value: 139.74 µg/mL

## COc1ccc2c3c1O[C@H]1C[C@@H](O)C=C[C@@]31CCN(C)C2 [Galanthamine, Galanthamine hydrobromide, reference compound]
[4]
  inhibition at 62.5 µg/mL: 71.4%
  inhibition at 125 µg/mL: 78.6%
  inhibition at 250 µg/mL: 82.8%
  inhibition at 1000 µg/mL: 95%
